Reference: ChEMBL document CHEMBL1126801, “Synthesis and antiviral activity of 2'-substituted 9-[2-(phosphonomethoxy)ethyl]guanine analogues” (J Med Chem, 1993)

What was measured:
[1] = Toxic concentration, in CEM cells estimated by the XTT assay; type: toxicity, cell-based; details: human, CCRF-CEM (CEM) cells; read-out: TC50 (the source's name)
[2] = tested on: Human immunodeficiency virus 1; test: Tested in vitro against human immunodeficiency virus (HIV) infected CEM cells using XTT assay (HIV-HRF strain); NA = not active at 100 uM; type: functional, organism-based; details: ccrf-cem
Outline: (§1)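 Anti-HIV XTT assay in HIV-infected CEM cells, using the LAV-BRU or HIV-HRF strain as the line names. The value is the 50% inhibitory concentration. The top concentration tested was 100 μM, and inactivity there is scored NA.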

[3] = Tested in vitro against HSV 2 from Wi-38 cells; type: organism-based; details: human alphaherpesvirus 2, WI-38 cells; read-out: TC50 (the source's name)
[4] = Tested in vitro against HCMV from WI-38 cells; type: organism-based; details: human betaherpesvirus 5, WI-38 cells; read-out: TC50 (the source's name)
Human alphaherpesvirus 2 [5] = test: Tested in vitro against HSV 2 from WI-38 cells; NA= not active at 100 uM; type: functional, organism-based
Human betaherpesvirus 5 [6] = test: Tested in vitro against HCMV from WI-38 cells; NA= not active at 100 uM; type: functional, organism-based
[7] = tested on: Human immunodeficiency virus 1; test: Tested in vitro against human immunodeficiency virus (HIV) infected CEM cells using XTT assay (LAV-BRU strain); NA = not active at 100 uM; type: functional, organism-based; details: ccrf-cem; outline: as §1
Human alphaherpesvirus 2 [8] = test: Tested in vitro against HSV 2 G strain in vero cells; NA= not active at 100 uM; type: functional, organism-based
Outline: (§2)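 Plaque reduction assay against HSV-2 strain G in Vero cells, giving a 50% inhibitory concentration. The top concentration tested was 100 μM, and inactivity there is scored NA.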

Human betaherpesvirus 5 [9] = test: (§3) Tested in vitro against HCMV AD-169 strain in MRC-5 cells; type: functional, organism-based; details: Human betaherpesvirus 5, MRC5
Outline: (§4)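 Plaque reduction assay against HCMV strain AD-169 in MRC-5 cells, giving a 50% inhibitory concentration. The top concentration tested was 100 μM, and inactivity there is scored NA.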

[10] = as §3; type: ADME, organism-based, MRC5; details: human betaherpesvirus 5, MRC-5 cells; read-out: TC50 (the source's name)
[11] = (§5) Tested in vitro against HSV 2 G strain in vero cells; type: organism-based; details: human alphaherpesvirus 2, Vero cells; read-out: TC50 (the source's name)
Human betaherpesvirus 5 [12] = test: Tested in vitro against HCMV AD-169 strain in MRC-5 cells; NA= not active at 100 uM; type: functional, organism-based; details: mrc5; outline: as §4
CCRF-CEM = test: Cell growth toxicity against CEM cells after treatment with compound for 72 hours; type: functional; details: Homo sapiens
Outline: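 Cytotoxicity in CEM cells: cells counted after 72 h drug exposure; the value is the concentration giving 50% cell growth toxicity.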

[13] = tested on: Human immunodeficiency virus 1; test: Tested in vitro against human immunodeficiency virus (HIV) infected CEM cells using XTT assay (HIV-HRF strain); type: functional, organism-based; details: Human immunodeficiency virus 1, CCRF-CEM; outline: as §1
Human betaherpesvirus 5 [14] = test: Tested in vitro against HCMV from WI-38 cells; NA= not active at 100 uM as determined in WI-38 cells; type: functional, organism-based
[15] = Ratio between TC50 against human immunodeficiency virus infected CEM cells and IC50 against CEM cells; type: functional, CCRF-CEM
Outline: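 Selectivity index is TC50 divided by IC50. TC50 is the 50% toxic concentration from the XTT assay in CEM cells. IC50 is the 50% inhibitory concentration from the XTT assay in HIV-infected CEM cells.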

[16] = Tested in vitro against HSV 2 from WI-38 cells; type: organism-based; details: human alphaherpesvirus 2, WI-38 cells; read-out: TC50 (the source's name)
[17] = tested on: Human immunodeficiency virus 1; test: Tested in vitro against human immunodeficiency virus (HIV) infected CEM cells using XTT assay (LAV-BRU strain); type: functional, organism-based; details: Human immunodeficiency virus 1, CCRF-CEM; outline: as §1
Human alphaherpesvirus 2 [18] = test: as §5; type: functional, organism-based; details: Human alphaherpesvirus 2, Vero; outline: as §2
Human alphaherpesvirus 2 [19] = test: as §5; type: functional, organism-based, herpes simplex virus; details: Human alphaherpesvirus 2, Vero; outline: as §2

Row | Compound | CC50 [1] [µM] | IC50 (Human alphaherpesvirus 2 [8]) | IC50 (Human betaherpesvirus 5 [9]) [µM] | CC50 [10] [µM] | CC50 [11] [µM] | CC50 (CCRF-CEM) [µM] | Selectivity index [15] | IC50 [17] [µM] | also measured
1 | Nc1nc(O)c2ncn(C[C@H](OCP(=O)(O)O)C3CC3)c2n1 | > 1000 |  |  |  |  |  |  |  | IC50 [2]: Not Active; CC50 [3]: > 300 µM; CC50 [4]: > 300 µM; IC50 (Human alphaherpesvirus 2 [5]): Not Active; IC50 (Human betaherpesvirus 5 [6]): Not Active
2 | Nc1nc(O)c2ncn(C[C@H](CCO)OCP(=O)(O)O)c2n1 | > 500 | Not Active | 162 | > 300 | 300 |  |  |  | IC50 [7]: Not Active
3 | [N-]=[N+]=NCC[C@@H](Cn1cnc2c(O)nc(N)nc21)OCP(=O)(O)O | > 500 | Not Active |  | 300 | 300 |  |  |  | IC50 [7]: Not Active; IC50 (Human betaherpesvirus 5 [12]): Not Active
4 | C=C[C@H](Cn1cnc2c(O)nc(N)nc21)OCP(=O)(O)O | > 1000 |  |  |  |  | > 1590 | >77 |  | IC50 [13]: 13 µM; CC50 [4]: > 300 µM; IC50 (Human betaherpesvirus 5 [14]): Not Active
5 | CC[C@@H](Cn1cnc2c(O)nc(N)nc21)OCP(=O)(O)O | > 500 | Not Active |  | 300 | 300 |  | >2 |  | IC50 [13]: 252 µM; IC50 (Human betaherpesvirus 5 [12]): Not Active
6 | CC[C@H](Cn1cnc2c(O)nc(N)nc21)OCP(=O)(O)O | 1000 |  |  |  |  |  | 19 |  | IC50 [13]: 54 µM; CC50 [16]: > 300 µM; CC50 [4]: > 300 µM; IC50 (Human alphaherpesvirus 2 [5]): Not Active; IC50 (Human betaherpesvirus 5 [6]): Not Active
7 | C[C@@H](Cn1cnc2c(O)nc(N)nc21)OCP(=O)(O)O |  |  | 16 | > 330 | > 330 | 12 | 25 | 12 | IC50 (Human alphaherpesvirus 2 [18]): 43 µM
8 | C=C[C@@H](Cn1cnc2c(O)nc(N)nc21)OCP(=O)(O)O | > 1000 | Not Active |  | > 300 | 300 | > 1590 | >20 |  | IC50 [13]: 49 µM; IC50 (Human betaherpesvirus 5 [12]): Not Active
9 | Nc1nc(O)c2ncn(C[C@H](CCF)OCP(=O)(O)O)c2n1 | > 500 | Not Active |  | 300 | 300 |  |  |  | IC50 [7]: Not Active; IC50 (Human betaherpesvirus 5 [12]): Not Active
10 | Nc1nc(O)c2ncn(C[C@@H](CCO)OCP(=O)(O)O)c2n1 | > 450 | Not Active |  |  | 300 |  |  |  | IC50 [7]: Not Active
11 | C[C@H](Cn1cnc2c(O)nc(N)nc21)OCP(=O)(O)O | > 500 |  | 16 | > 330 | > 330 | 180 | >500 | 1 | IC50 (Human alphaherpesvirus 2 [18]): 82 µM
12 | Nc1nc(O)c2ncn(C[C@@H](OCP(=O)(O)O)C3CC3)c2n1 | 91 | Not Active |  |  | 300 |  |  |  | IC50 [2]: Not Active
13 | Nc1nc(O)c2ncn(CC(CF)OCP(=O)(O)O)c2n1 (single isomer, unassigned; form 1) | > 500 |  | 136 | > 310 | > 310 | 427 | > 63 | 8 | 
14 | Nc1nc2c(ncn2CC(CO)OCP(=O)(O)O)c(=O)[nH]1 (single isomer, unassigned; form 1) | > 500 |  | 1.6 | > 310 | > 310 |  | > 1 | 500 | IC50 (Human alphaherpesvirus 2 [19]): 97 µM
15 | Nc1nc(O)c2ncn(CC(CCl)OCP(=O)(O)O)c2n1 (single isomer, unassigned; form 1) | > 500 | Not Active | 51 | > 300 | > 300 | 870 | > 11 | 45 | 
16 | [N-]=[N+]=NCC(Cn1cnc2c(O)nc(N)nc21)OCP(=O)(O)O (single isomer, unassigned; form 1) | > 1000 | Not Active | 33 | > 300 | > 300 | > 1400 | > 200 |  | IC50 [13]: 5 µM
17 | [N-]=[N+]=NCC(Cn1cnc2c(O)nc(N)nc21)OCP(=O)(O)O (single isomer, unassigned; form 2) | > 1000 | Not Active | 15 | > 300 | > 300 | 134 | > 20 |  | IC50 [13]: 51 µM
18 | Nc1nc(O)c2ncn(CC(CCl)OCP(=O)(O)O)c2n1 (single isomer, unassigned; form 2) | > 500 | Not Active | 112 | 300 | 300 | > 1500 | > 10 | 50 | 
19 | Nc1nc(O)c2ncn(CC(CO)OCP(=O)(O)O)c2n1 (single isomer, unassigned; form 2) |  |  | 0.8 | > 310 | > 310 |  | < 1 | > 500 | IC50 (Human alphaherpesvirus 2 [18]): 99 µM
20 | Nc1nc(O)c2ncn(CC(CF)OCP(=O)(O)O)c2n1 (single isomer, unassigned; form 2) | > 500 |  | 150 | > 310 | > 310 | 93 | > 71 | 7 | 
21 | Nc1nc2c(ncn2CCOCP(=O)(O)O)c(=O)[nH]1 [GS-438] |  |  | 0.09 | 30 | 17 | 0.2 | 75 | 0.2 | IC50 (Human alphaherpesvirus 2 [18]): 1.1 µM
